Sampled rows, rich in hits. Any-hit rate of the full collection: about 1.7%.
Neddyl block – blocks human cullin neddylation; inhibition, % at 25 µM; AID 651699; hit rate 0.58% among 360,000; P61081+Q13564; TR-FRET cullin neddylation, biochemical; in the data active means inhibition above about 36%
Arr AP2 block – human beta-arrestin and AP2 interaction inhibition. FITC-arrestin peptide / GST-AP2 beads, flow cytometry; AP2 beta2 appendage carries R879A mutation. AID 504490. inhibition, % at 10 µM. hit rate 0.31% among 340,000;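 active means inhibition above a set limit, near 3 SD of compounds lacking own fluorescence, cut at about 54% in these data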
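System: GST-tagged AP2 beta2-adaptin appendage (R879A) on 4 µm glutathione beads / Reagent: FITC-arrestin peptide, 50 nM / Detection: HyperCyt-sampled flow cytometry, FL1 channel, ex 488/em 535 nm / Timing: 12 min plus 1 h, RT / Buffer or medium: PBS plus Tween 20 (0.05%) and BSA (0.1%)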
Pemphigus Ab inh – inhibitors of pemphigus antibody binding to human desmoglein-3; binding (percent of control), % at 10 µM; P32926; hit rate 0.48% among 310,000; DSG3-coupled beads, scFv-anti-DSG3-GFP binding, flow cytometry; stronger effect = lower value;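 active means binding more than 3 SD below its plate's average and above zero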
Efflux pump inh – antifungal efflux pump inhibition, Nile Red retention; inhibition, % at 10 µM; S. cerevisiae Candida pump triplex; hit rate 0.44% among 330,000;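 active means plate passing quality check with inhibition over a set limit, or well fluorescence over plate mean plus 4 SD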;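 further: Nile Red retained in pooled yeast measured as flow cytometry median fluorescence; higher means more Nile Red kept so more efflux inhibition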
Arr-AP2 CP1 – inhibitors of human beta-arrestin and AP2 interaction; shares compounds with Arr AP2 block; GST-AP2 beads, FITC arrestin peptide binding, flow cytometry; GST-fused beta2-adaptin appendage, R879A mutant; inhibition, % at 10 µM; hit rate 2% among 1,300;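 active means inhibition above a set limit, roughly 3 SD of non-fluorescent compound noise, cut at about 38% in these data; inactive means inhibition at or below that limit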;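 further: loss of bead fluorescence from 50 nM FITC arrestin peptide bound to appendage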
GST-FITC bead – disrupts GST binding to glutathione beads, arrestin-AP2 artifact | GST-fluorescein binding to GSH beads, fluorescence, counter-screen | inhibition, % at 10 µM | shares compounds with Arr AP2 block | hit rate 2% among 1,300;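 active means inhibition above 50%, about 3 SD of the inhibition seen with non-fluorescent compounds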;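 further: fluorescein maleimide labelled GST captured on 4 micron glutathione beads; higher means more loss of bead fluorescence from quenching or blocked binding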
A number is an active result.

CC(=O)N[C@@H]1[C@@H](O)[C@@H]2OC(c3ccccc3)OC[C@H]2O[C@@H]1N=[N+]=[N-] (some centres undefined) was read as Neddyl block inactive, Arr AP2 block 56, Pemphigus Ab inh inactive, Efflux pump inh inactive, Arr-AP2 CP1 inactive and GST-FITC bead inactive.
Screening CCN(CC)c1ccc(/C=N/NC(=O)c2ccc(Br)o2)cc1 returned Arr AP2 block inactive, Pemphigus Ab inh inactive and Efflux pump inh inactive.
Cc1ccc(-c2nc(NC(=O)CSc3nnc(C)s3)ns2)cc1 was read as Neddyl block inactive, Arr AP2 block inactive, Pemphigus Ab inh inactive and Efflux pump inh inactive.
COc1ccc(NC(=O)CSCC(=O)Nc2ccc(S(=O)(=O)N3CCCCC3)cc2)cc1 was read as Neddyl block inactive, Arr AP2 block 57, Pemphigus Ab inh inactive, Efflux pump inh inactive, Arr-AP2 CP1 inactive and GST-FITC bead inactive.
`O=S(=O)(/N=C(/Nc1cccc2ccccc12)c1ccccc1)c1cccs1` gave Neddyl block inactive, Arr AP2 block 100, Pemphigus Ab inh inactive, Efflux pump inh inactive, Arr-AP2 CP1 inactive and GST-FITC bead inactive.
For COc1cc(OC)cc(C(=O)Nc2ccc(S(=O)(=O)Nc3ncccn3)cc2)c1 the results were Neddyl block inactive, Arr AP2 block 54.7, Pemphigus Ab inh inactive, Efflux pump inh inactive, Arr-AP2 CP1 inactive and GST-FITC bead inactive.
Cc1ccc(NC(=O)CCS(=O)(=O)c2ccccc2)cc1S(=O)(=O)N1CCCCCC1 was read as Neddyl block inactive, Arr AP2 block 58, Pemphigus Ab inh inactive, Arr-AP2 CP1 inactive and GST-FITC bead inactive.
Cc1ccc(-n2nc(C)c3c(C)c(CCC(=O)NCC4CCCO4)c(=O)n(C)c32)cc1 (centres undefined) was read as Neddyl block inactive, Arr AP2 block inactive, Pemphigus Ab inh inactive and Efflux pump inh inactive.
For CC1(C)Cc2cccc(OCC(=O)N3CCN(S(=O)(=O)c4ccccc4)CC3)c2O1 the results were Neddyl block inactive, Arr AP2 block inactive, Pemphigus Ab inh inactive and Efflux pump inh inactive.
Screening COc1ccc(-c2nc(C(N)=O)c3[nH]c(=O)n(-c4cccc(C)c4)c3n2)c(OC)c1 returned Neddyl block inactive, Arr AP2 block inactive, Pemphigus Ab inh inactive and Efflux pump inh inactive.
For Cc1coc2cc3oc(=O)c(CCC(=O)NCCCn4ccnc4)c(C)c3cc12 the results were Arr AP2 block inactive, Pemphigus Ab inh inactive and Efflux pump inh inactive.
`Cc1ccc(-c2nc(NC(=O)c3ccc(S(=O)(=O)N(CCC#N)CCC#N)cc3)sc2-c2ccccc2)cc1` gave Neddyl block inactive, Arr AP2 block 63, Pemphigus Ab inh inactive, Efflux pump inh inactive, Arr-AP2 CP1 inactive and GST-FITC bead inactive.
`CC(=O)Nc1ccc(S(=O)(=O)N2c3ccccc3NC(=O)CC2C)c(Cl)c1` (centres undefined) gave Neddyl block inactive, Arr AP2 block 54, Pemphigus Ab inh inactive, Efflux pump inh inactive, Arr-AP2 CP1 inactive and GST-FITC bead inactive.
Cc1ccc(C2/C(=C(\O)c3ccc4c(c3)OCCO4)C(=O)C(=O)N2CC2CCCO2)cc1 (centres undefined) was read as Neddyl block inactive, Arr AP2 block 59, Pemphigus Ab inh inactive, Efflux pump inh inactive, Arr-AP2 CP1 inactive and GST-FITC bead inactive.
CCOC(=O)/C(C#N)=C\C1=C(N2CCCC2)CC(C)(C)OC1 was read as Neddyl block inactive, Arr AP2 block inactive and Efflux pump inh inactive.
CCOc1ccccc1CN1CCCC(C(=O)c2ccc(OC)c(OC)c2)C1 (centres undefined) was read as Neddyl block inactive, Arr AP2 block 54.3, Pemphigus Ab inh inactive, Efflux pump inh inactive, Arr-AP2 CP1 inactive and GST-FITC bead inactive.
Screening O=C(Nc1ccc(N2CCOCC2)cc1)C1CC1 returned Neddyl block inactive, Arr AP2 block inactive and Efflux pump inh inactive.
`CCn1c(=O)n(CC(=O)Nc2ccc(F)cc2)c(=O)c2ccccc21` gave Neddyl block inactive, Arr AP2 block inactive, Pemphigus Ab inh inactive, Efflux pump inh inactive, Arr-AP2 CP1 inactive and GST-FITC bead inactive.
Screening COc1cc2c(cc1NC(=O)CSc1cccc[n+]1[O-])oc1ccccc12 returned Neddyl block inactive, Arr AP2 block 56, Pemphigus Ab inh inactive, Efflux pump inh inactive, Arr-AP2 CP1 inactive and GST-FITC bead inactive.
Screening CCCCn1c(N)c(NCC(C)C)c(=O)[nH]c1=O returned Neddyl block inactive, Arr AP2 block 57, Pemphigus Ab inh inactive, Efflux pump inh inactive, Arr-AP2 CP1 inactive and GST-FITC bead inactive.
`O=C(c1ccccc1F)N1CCN(c2cnn(-c3cccc(Cl)c3)c(=O)c2Cl)CC1` gave Neddyl block inactive, Arr AP2 block inactive, Pemphigus Ab inh inactive and Efflux pump inh inactive.
For CCOCCn1c(COc2ccc(C)cc2)nc2ccccc21 the results were Neddyl block inactive, Arr AP2 block inactive, Pemphigus Ab inh inactive and Efflux pump inh inactive.
`O=C(N/N=C/C=C/c1ccccc1)C1CC1c1ccccc1` (centres undefined) gave Neddyl block inactive, Arr AP2 block inactive, Pemphigus Ab inh inactive and Efflux pump inh inactive.
Screening Cc1cccc(C(=O)Nc2c3c(nn2C(C)(C)C)CS(=O)(=O)C3)c1 returned Neddyl block inactive, Arr AP2 block 61, Efflux pump inh inactive, Arr-AP2 CP1 inactive and GST-FITC bead inactive.
For COc1ccc(-c2cc(C(=O)N3CCCC3)c3ccccc3n2)cc1OC the results were Neddyl block inactive, Arr AP2 block inactive, Pemphigus Ab inh inactive and Efflux pump inh inactive.
Screening CC(OC(=O)CCCN=C1NS(=O)(=O)c2ccccc21)C(=O)Nc1ccccc1F (centres undefined) returned Neddyl block inactive, Arr AP2 block inactive, Pemphigus Ab inh inactive and Efflux pump inh inactive.
`COC(=O)C1=C(C(C)=O)C(c2ccc(C(=O)OC)cc2)n2nnnc2N1` (centres undefined) gave Neddyl block inactive, Arr AP2 block 100, Pemphigus Ab inh inactive, Efflux pump inh inactive, Arr-AP2 CP1 inactive and GST-FITC bead inactive.
Screening COc1cccc(CN(C)C(=O)C2CCC(=O)N(Cc3cccc(F)c3)C2)c1 (centres undefined) returned Neddyl block inactive, Arr AP2 block inactive, Pemphigus Ab inh inactive, Efflux pump inh inactive, Arr-AP2 CP1 inactive and GST-FITC bead inactive.
`O=C(CCn1nc(-c2ccc(Cl)cc2)ccc1=O)NCc1ccccn1` gave Neddyl block inactive, Arr AP2 block 79, Pemphigus Ab inh inactive, Efflux pump inh inactive, Arr-AP2 CP1 inactive and GST-FITC bead inactive.
For N#Cc1cccc(-n2nnnc2-c2ccc3c(c2)OCO3)c1 the results were Neddyl block inactive, Arr AP2 block 70, Pemphigus Ab inh inactive, Efflux pump inh inactive, Arr-AP2 CP1 inactive and GST-FITC bead inactive.
For COc1cc2c(cc1NC(=O)Cc1ccc(C)cc1)oc1ccccc12 the results were Neddyl block inactive, Arr AP2 block inactive, Pemphigus Ab inh inactive, Efflux pump inh inactive, Arr-AP2 CP1 inactive and GST-FITC bead inactive.

Screens: PubChem BioAssay, several laboratories
